Source: PMC4179762 (Drug Design, Development and Therapy, 2014)

Columns and labels:
[1] = biological target: T1, hH3R (Homo sapiens, UniProt Q9Y5N1); experiment: hH3R saturation binding experiments with [3H]Nα-methylhistamine
[2] = biological target: T2, hH4R (Homo sapiens, UniProt Q9H3N8); experiment: Metric analyses; details: LELP=clogP/LE
[3] = biological target: T1, hH3R; experiment: hH3R radioligand competition binding assay
Outline: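 HEK-293 membranes stably expressing hH3R, sonicated at 4°C, in 12.5 mM MgCl2/100 mM NaCl/75 mM Tris-HCl pH 7.4; 20–25 μg/well. […] Unlabeled histamine defined non-specific binding. PEI-treated GF/B filtration, scintillation counting, nonlinear fit; Ki by Cheng–Prusoff.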

[4] = biological target: T2, hH4R; experiment: hH4R radioligand competition binding assay; details: compared to compound 3
Outline: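 Sf9 membranes co-expressing hH4R with Gαi2 and Gβ1γ2, pelleted (16,000 g, 10 min, 4°C) into 12.5 mM MgCl2/1 mM EDTA/75 mM Tris-HCl pH 7.4; 35 μg/well. Incubated 60 min, 25°C, shaking, with 10 nM [3H]histamine and seven test concentrations (0.1 nM–100 μM), triplicate. Non-specific binding with 100 μM histamine. PEI-treated GF/B filtration, scintillation counting; Ki by Cheng–Prusoff.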

[5] = biological target: T1, hH3R; experiment: Metric analyses; details: LELP=clogP/LE

T1 sequence (Q9Y5N1 whole entry): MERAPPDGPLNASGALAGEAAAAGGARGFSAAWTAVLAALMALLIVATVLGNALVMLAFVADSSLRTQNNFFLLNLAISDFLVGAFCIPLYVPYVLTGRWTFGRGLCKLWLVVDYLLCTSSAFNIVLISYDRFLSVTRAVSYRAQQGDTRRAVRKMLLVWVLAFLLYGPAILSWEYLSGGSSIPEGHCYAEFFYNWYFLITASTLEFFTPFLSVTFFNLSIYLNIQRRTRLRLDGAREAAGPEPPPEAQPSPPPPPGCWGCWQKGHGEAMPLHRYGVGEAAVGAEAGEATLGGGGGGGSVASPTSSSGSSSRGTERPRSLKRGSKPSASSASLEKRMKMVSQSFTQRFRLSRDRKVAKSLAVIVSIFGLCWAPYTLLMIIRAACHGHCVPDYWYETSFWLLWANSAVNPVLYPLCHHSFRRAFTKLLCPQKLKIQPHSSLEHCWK

Row | LELP (hH4R) [2] | LELP (hH3R) [5] | Compound | other results
1 | 13.11 | – | 6-(4-methylpiperazin-1-yl)-N-(4-(3-(piperidin-1-yl)propoxy)benzyl)pyrimidin-2,4-diamine [Compound 4] | fold higher affinity for hH4Rs [4]: 3 ×; fold weaker affinity for hH3Rs ([3]; compared to compound 3): ~5 ×
2 | 23.57 | 12.79 | c1ccc(CNc2ccnc(Nc3ccc(OCCCN4CCCCC4)cc3)n2)cc1 [Compound 5, N^4-benzyl-N^2-(4-(3-(piperidin-1-yl)propoxy)phenyl)pyrimidin-2,4-diamine] | Ratio hH4R/hH3R ([3]; receptor subtype selectivity, Ki hH4R / Ki hH3R): more than 6,500
3 | 17.82 | 13.55 | CN1CCN(CCCOc2ccc(Nc3nccc(NCc4ccccc4)n3)cc2)CC1 [Compound 6, N^4-benzyl-N^2-(4-(3-(4-methylpiperazin-1-yl)propoxy)phenyl)pyrimidin-2,4-diamine] | –

Second part, the compound before the results:

Row | Compound | LELP (hH4R) [2] | LELP (hH3R) [5] | other results
4 | [3H]CNCCc1cnc[nH]1 [[^3H] N^α-MeHA, [^3H]N^α-methylhistamine] | – | – | pKd of radioligand at hH3R ([1]; HEK-293 membranes): 8.53±0.01
5 | CN1CCN(c2cc(Nc3ccc(OCCCN4CCCCC4)cc3)nc(N)n2)CC1 [Compound 3, 6-(4-methylpiperazin-1-yl)-N^4-(4-(3-(piperidin-1-yl)propoxy)phenyl)pyrimidin-2,4-diamine] | 15.17 | – | fold increased affinity for hH3R ([3]; vs compound 2): 49 ×
6 | CNCCc1cnc[nH]1 [[^3H] N^α-MeHA, [^3H]N^α-methylhistamine] | – | – | Kd ([1]; read-out: Kd value of radioligand at hH3R, HEK-293 membranes): 2.98 nM
